pIC50: −log10 of the molar value.

This note sets out measurements from ChEMBL document CHEMBL1772969, “Synthesis, structure-activity relationship, and antimalarial activity of ureas and thioureas of 15-membered azalides” (J Med Chem, 2011).

Data set [1] relates to Plasmodium falciparum. Briefly: Antimalarial activity against multidrug-resistant Plasmodium falciparum TM91C235 after 48 hrs by [3H]hypoxanthine incorporation assay. It is filed as functional, organism-based. In outline:
(§1)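 [3H]hypoxanthine incorporation assay (Desjardins method, Milhous modification) with 48 h drug exposure. Compounds and controls were 2-fold diluted across 11 concentrations. IC50 was fitted by nonlinear logistic dose-response. Values are averaged where multiple results were generated, with relative errors usually <30%.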

The subject of data set [2] is Plasmodium falciparum. Briefly: Antimalarial activity against chloroquine-sensitive Plasmodium falciparum D6 after 48 hrs by [3H]hypoxanthine incorporation assay. It counts as functional, organism-based. In outline: as §1
In data set [3] the test system is Plasmodium falciparum. Put plainly: Antimalarial activity against chloroquine/pyrimethamine-resistant Plasmodium falciparum W2 after 48 hrs by [3H]hypoxanthine incorporation assay. It is filed as functional, organism-based. In outline:
as §1

The next data set has as its system THP-1. Briefly: Cytotoxicity against human THP1 cells after 1 to 4 hrs by MTS assay. It is filed as cell-based. Put shortly: (§2)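 HepG2 and THP-1 cells grown in RPMI 1640 with 10% FBS at 37 °C, 5% CO₂, and passaged twice weekly. Compounds applied as continuous exposure. Viability read by MTS reagent, 1–4 h incubation, absorbance at 490 nm; IC₅₀ derived.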
A general note: Tetrazolium dyes change colour on reduction, which living cells bring about.

A further data set relates to HepG2. Put plainly: Cytotoxicity against human HepG2 cells after 1 to 4 hrs by MTS assay. It counts as cell-based. In outline: as §2
Data set [4] can be described thus: Half life in human liver microsomes at 1 uM by LCMS analysis. It is filed as ADME, Microsome. Put shortly:
(§3)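 Compound at 1 μM final with 0.5 mg/mL pooled human or mouse liver microsomes, 1.3 mM NADP, 3.3 mM MgCl₂, 0.1 M PBS pH 7.4. Reaction started with 1 U/mL G6PD, shaken at 37 °C. Aliquots quenched with cold acetonitrile at 0, 10, 20, 30 and 60 min and quantified by LCMS. t₁/₂ taken from log plot of total ion chromatogram area remaining.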
In general terms: Liver microsomes are a subcellular fraction often used to study metabolism.

Data set [5] can be described thus: Half life in mouse liver microsomes at 1 uM by LCMS analysis. It counts as ADME, Microsome. Put shortly:
as §3

The pIC50 is the IC50 on a negative log10 scale, so that one unit is a factor of ten. As usually defined, the half-life is the time in which the quantity being followed falls by half. Regarding `CC[C@H]1OC(=O)[C@H](C)[C@@H](O[C@H]2C[C@@](C)(OC)[C@@H](O)[C@H](C)O2)[C@H](C)[C@@H](O[C@@H]2O[C@H](C)C[C@H](N(C)C)[C@H]2O)[C@](C)(O)C[C@@H](C)CN(CCNC(=S)NCc2ccccc2)[C@H](C)[C@@H](O)[C@]1(C)O`, the pIC50 was 6.97 in the data set with Plasmodium falciparum [1]; 6.96 in the data set with Plasmodium falciparum [2]; 7.14 in the data set with Plasmodium falciparum [3]; 5.05 with THP-1; 4.85 in the data set with HepG2. The half-life at 1 µM in data set [4] and in data set [5] was > 2 h each time.

Turning to `CC[C@H]1OC(=O)[C@H](C)[C@@H](O[C@H]2C[C@@](C)(OC)[C@@H](O)[C@H](C)O2)[C@H](C)[C@@H](O[C@@H]2O[C@H](C)C[C@H](N(C)C)[C@H]2O)[C@](C)(O)C[C@@H](C)CN(CCNC(=O)Nc2ccccc2)[C@H](C)[C@@H](O)[C@]1(C)O`, the pIC50 is 6.99 in the data set with Plasmodium falciparum [1]; 6.65 with Plasmodium falciparum [2]; 7.17 with Plasmodium falciparum [3]; 4.57 in the data set on THP-1; 4.32 in the data set with HepG2. The half-life at 1 µM in data set [4] and in data set [5] was > 2 h throughout.

Turning to `CC[C@H]1OC(=O)[C@H](C)[C@@H](O[C@H]2C[C@@](C)(OC)[C@@H](O)[C@H](C)O2)[C@H](C)[C@@H](O[C@@H]2O[C@H](C)C[C@H](N(C)C)[C@H]2O)[C@](C)(O)C[C@@H](C)CN(CCNC(=S)NCCCc2ccccc2)[C@H](C)[C@@H](O)[C@]1(C)O`, the pIC50 with Plasmodium falciparum [1] was 7.09; with Plasmodium falciparum [2], 6.74; with Plasmodium falciparum [3] it was 7.28; with THP-1, 5.30; in the data set on HepG2, 5.10. The half-life at 1 µM in data set [4] and in data set [5] was > 2 h in each case.

Turning to `CCOC(=O)CCN(CCN1C[C@H](C)C[C@@](C)(O)[C@H](O[C@@H]2O[C@H](C)C[C@H](N(C)C)[C@H]2O)[C@@H](C)[C@H](O[C@H]2C[C@@](C)(OC)[C@@H](O)[C@H](C)O2)[C@@H](C)C(=O)O[C@H](CC)[C@@](C)(O)[C@H](O)[C@H]1C)C(=O)Nc1ccc2ccccc2c1`, the negative-log IC50 (pIC50) was 5.67 in the data set on Plasmodium falciparum [1]; 6.11 in the data set with Plasmodium falciparum [2]; 6.68 in the data set with Plasmodium falciparum [3]; 4.70 in the data set on THP-1; 4.64 in the data set on HepG2. For the same compound, the half-life at 1 µM in data set [4] and in data set [5] was > 2 h each time.

For `CC[C@H]1OC(=O)[C@H](C)[C@@H](O[C@H]2C[C@@](C)(OC)[C@@H](O)[C@H](C)O2)[C@H](C)[C@@H](O[C@@H]2O[C@H](C)C[C@H](N(C)C)[C@H]2O)[C@](C)(O)C[C@@H](C)CN(CCCN(CCC#N)C(=O)NC(C)C)[C@H](C)[C@@H](O)[C@]1(C)O`, the pIC50 in the data set on Plasmodium falciparum [1] was 5.89; in the data set on Plasmodium falciparum [2], < 4.87; in the data set with Plasmodium falciparum [3], < 4.87. For the same compound, the half-life at 1 µM in data set [4] and in data set [5] was > 2 h in each case.

In the case of `CC[C@H]1OC(=O)[C@H](C)[C@@H](O[C@H]2C[C@@](C)(OC)[C@@H](O)[C@H](C)O2)[C@H](C)[C@@H](O[C@@H]2O[C@H](C)C[C@H](N(C)C)[C@H]2O)[C@](C)(O)C[C@@H](C)CN(CCNC(=O)Nc2cccc3ccccc23)[C@H](C)[C@@H](O)[C@]1(C)O`, the negative-log IC50 (pIC50) in the data set with Plasmodium falciparum [1] is 7.38; in the data set on Plasmodium falciparum [2] it was 6.85; in the data set with Plasmodium falciparum [3], 7.10; with THP-1, 4.85; in the data set with HepG2 it was 4.46. For the same compound, the half-life at 1 µM in data set [4] and in data set [5] was > 2 h throughout.

On to `CC[C@H]1OC(=O)[C@H](C)[C@@H](O[C@H]2C[C@@](C)(OC)[C@@H](O)[C@H](C)O2)[C@H](C)[C@@H](O[C@@H]2O[C@H](C)C[C@H](N(C)C)[C@H]2O)[C@](C)(O)C[C@@H](C)CN(CCCN(CCC#N)C(=O)Nc2ccc3ccccc3c2)[C@H](C)[C@@H](O)[C@]1(C)O`, for which the pIC50 is 6.94 in the data set with Plasmodium falciparum [1], 6.93 in the data set on Plasmodium falciparum [2] and 6.75 in the data set with Plasmodium falciparum [3]. For the same compound, the half-life at 1 µM in data set [4] and in data set [5] was > 2 h throughout.

In the case of `CC[C@H]1OC(=O)[C@H](C)[C@@H](O[C@H]2C[C@@](C)(OC)[C@@H](O)[C@H](C)O2)[C@H](C)[C@@H](O[C@@H]2O[C@H](C)C[C@H](N(C)C)[C@H]2O)[C@](C)(O)C[C@@H](C)CN(CCNC(=O)Nc2ccc3ccccc3c2)[C@H](C)[C@@H](O)[C@]1(C)O`, the negative-log IC50 (pIC50) was 7.62 in the data set on Plasmodium falciparum [1]; 7.15 with Plasmodium falciparum [2]; 7.52 in the data set with Plasmodium falciparum [3]; 5.30 in the data set on THP-1; 5.05 with HepG2. In addition, the half-life at 1 µM in data set [4] and in data set [5] was > 2 h each time.

For the compound `CC[C@H]1OC(=O)[C@H](C)[C@@H](O[C@H]2C[C@@](C)(OC)[C@@H](O)[C@H](C)O2)[C@H](C)[C@@H](O[C@@H]2O[C@H](C)C[C@H](N(C)C)[C@H]2O)[C@](C)(O)C[C@@H](C)CN(CCN(CCC(N)=O)C(=O)Nc2ccc3ccccc3c2)[C@H](C)[C@@H](O)[C@]1(C)O`, the negative-log IC50 (pIC50) in the data set on Plasmodium falciparum [1] is 7.41; with Plasmodium falciparum [2], 6.72; with Plasmodium falciparum [3] it was 7.21; in the data set on THP-1, 5.15; with HepG2, 4.89. Also, the half-life at 1 µM in data set [4] and in data set [5] was > 2 h throughout.

On to `CC[C@H]1OC(=O)[C@H](C)[C@@H](O[C@H]2C[C@@](C)(OC)[C@@H](O)[C@H](C)O2)[C@H](C)[C@@H](O[C@@H]2O[C@H](C)C[C@H](N(C)C)[C@H]2O)[C@](C)(O)C[C@@H](C)CN(CCNC(=O)NC(C)C)[C@H](C)[C@@H](O)[C@]1(C)O`, for which the negative logarithm of the IC50 (pIC50) in the data set with Plasmodium falciparum [1] was 6.14; with Plasmodium falciparum [2], 5.85; with Plasmodium falciparum [3], 5.69. The half-life at 1 µM in data set [4] and in data set [5] was > 2 h in each case.

`CC[C@H]1OC(=O)[C@H](C)[C@@H](O[C@H]2C[C@@](C)(OC)[C@@H](O)[C@H](C)O2)[C@H](C)[C@@H](O[C@@H]2O[C@H](C)C[C@H](N(C)C)[C@H]2O)[C@](C)(O)C[C@@H](C)CN(CCNC(=S)NCCc2ccccc2)[C@H](C)[C@@H](O)[C@]1(C)O`: the pIC50 in the data set with Plasmodium falciparum [1] was 6.89; in the data set with Plasmodium falciparum [2], 6.69; in the data set with Plasmodium falciparum [3] it was 6.99; with THP-1 it was 5.40; in the data set with HepG2, 5.05. Further, the half-life at 1 µM in data set [4] and in data set [5] was > 2 h throughout.

As to `CC[C@H]1OC(=O)[C@H](C)[C@@H](O)[C@H](C)[C@@H](O[C@@H]2O[C@H](C)C[C@H](N(C)C)[C@H]2O)[C@](C)(O)C[C@@H](C)CN(CCCNC(=S)NCc2ccccc2)[C@H](C)[C@@H](O)[C@]1(C)O`, the pIC50 is 5.81 in the data set with Plasmodium falciparum [1]; 5.69 in the data set on Plasmodium falciparum [2]; 5.44 in the data set with Plasmodium falciparum [3]; < 4.30 in the data set with THP-1; < 4.30 with HepG2. For the same compound, the half-life at 1 µM in data set [4] and in data set [5] was > 2 h in each case.

Regarding `CC[C@H]1OC(=O)[C@H](C)[C@@H](O[C@H]2C[C@@](C)(OC)[C@@H](O)[C@H](C)O2)[C@H](C)[C@@H](O[C@@H]2O[C@H](C)C[C@H](N(C)C)[C@H]2O)[C@](C)(O)C[C@@H](C)CN(CCNC(=O)NC(C)c2cccc3ccccc23)[C@H](C)[C@@H](O)[C@]1(C)O` (some centres not stated), the pIC50 in the data set on Plasmodium falciparum [1] was 7.34; with Plasmodium falciparum [2], 6.75; with Plasmodium falciparum [3], 7.48; in the data set with THP-1, 5.10; with HepG2, 5.00. For the same compound, the half-life at 1 µM in data set [4] and in data set [5] was > 2 h each time.

In the case of `CCNC(=O)NCCN1C[C@H](C)C[C@@](C)(O)[C@H](O[C@@H]2O[C@H](C)C[C@H](N(C)C)[C@H]2O)[C@@H](C)[C@H](O[C@H]2C[C@@](C)(OC)[C@@H](O)[C@H](C)O2)[C@@H](C)C(=O)O[C@H](CC)[C@@](C)(O)[C@H](O)[C@H]1C`, the pIC50 in the data set on Plasmodium falciparum [1] is 6.01; in the data set with Plasmodium falciparum [2], 5.44; in the data set with Plasmodium falciparum [3], 5.31. The half-life at 1 µM in data set [4] and in data set [5] was > 2 h in each case.

Turning to `CC[C@H]1OC(=O)[C@H](C)[C@@H](O)[C@H](C)[C@@H](O[C@@H]2O[C@H](C)C[C@H](N(C)C)[C@H]2O)[C@](C)(O)C[C@@H](C)CN(CCNC(=S)NCCCc2ccccc2)[C@H](C)[C@@H](O)[C@]1(C)O`, the pIC50 with Plasmodium falciparum [1] is 6.65; in the data set on Plasmodium falciparum [2], 6.18; with Plasmodium falciparum [3], 6.75; in the data set on THP-1, 5.15; in the data set with HepG2, 4.85. Also, the half-life at 1 µM in data set [4] and in data set [5] was > 2 h each time.

As to `CC[C@H]1OC(=O)[C@H](C)[C@@H](O[C@H]2C[C@@](C)(OC)[C@@H](O)[C@H](C)O2)[C@H](C)[C@@H](O[C@@H]2O[C@H](C)C[C@H](N(C)C)[C@H]2O)[C@](C)(O)C[C@@H](C)CN(CCCN(CCC#N)C(=O)Nc2cccc3ccccc23)[C@H](C)[C@@H](O)[C@]1(C)O`, the negative-log IC50 (pIC50) was 6.59 in the data set on Plasmodium falciparum [1], 6.28 in the data set on Plasmodium falciparum [2] and 5.86 in the data set with Plasmodium falciparum [3]. The half-life at 1 µM in data set [4] and in data set [5] was > 2 h throughout.

As to `CC[C@H]1OC(=O)[C@H](C)[C@@H](O[C@H]2C[C@@](C)(OC)[C@@H](O)[C@H](C)O2)[C@H](C)[C@@H](O[C@@H]2O[C@H](C)C[C@H](N(C)C)[C@H]2O)[C@](C)(O)C[C@@H](C)CN(CCCNC(=O)NC(C)C)[C@H](C)[C@@H](O)[C@]1(C)O`, the pIC50 in the data set with Plasmodium falciparum [1] is < 5.24; in the data set with Plasmodium falciparum [2] it was < 5.85; in the data set on Plasmodium falciparum [3], < 5.24. Besides, the half-life at 1 µM in data set [4] and in data set [5] was > 2 h throughout.
